Test results reported in ChEMBL document CHEMBL4373663, “New N-phenyl-4,5-dibromopyrrolamides as DNA gyrase B inhibitors” (Medchemcomm, 2019).
Activity calls are given as the source filed them. The rule behind the calls is not given here.

Key:
[1] = system: Escherichia coli; experiment: Inhibition of Escherichia coli DNA topoisomerase 4 using supercoiled pNO1 plasmid DNA as substrate assessed as enzyme residual activity at 10 uM incubated for 30 mins by fluorescence assay relative to control
[2] = system: Staphylococcus aureus; experiment: Antibacterial activity against Staphylococcus aureus ATCC 25923 assessed as bacterial growth at 50 uM incubated for 24 hrs by broth microdilution assay; type: functional, organism-based
Procedure, shortened: (§1)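 Clinical control strains kept on cation-adjusted Mueller Hinton agar slants. Before the assay, suspensions were grown in cation-adjusted Mueller Hinton broth at 37 °C for 16–20 h at 100 rpm. Broth microdilution in 96-well format followed CLSI guidelines. Each compound was tested at 50 μM, and the result was expressed as percentage inhibition of bacterial growth.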

[3] = target: Topoisomerase IV (Staphylococcus aureus) (UniProt P0C1U9+P0C1S7); experiment: Inhibition of Staphylococcus aureus DNA topoisomerase 4 using supercoiled pNO1 plasmid DNA as substrate assessed as enzyme residual activity at 10 uM incubated for 30 mins by fluorescence assay relative to control; type: protein-complex assay
[4] = target: DNA gyrase (Escherichia coli, UniProt P0AES4+P0AES6); experiment: Inhibition of Escherichia coli DNA gyrase using relaxed pNO1 plasmid DNA as substrate incubated for 30 mins by fluorescence assay; type: protein-complex assay
[5] = system: Enterococcus faecalis; experiment: Antibacterial activity against Enterococcus faecalis ATCC 29212 assessed as reduction in bacterial growth at 50 uM incubated for 24 hrs by broth microdilution assay relative to control; type: functional; procedure, shortened: as §1
[6] = system: Escherichia coli; experiment: Antibacterial activity against Escherichia coli ATCC 25922 assessed as reduction in bacterial growth at 50 uM incubated for 24 hrs by broth microdilution assay relative to control; type: functional; procedure, shortened: as §1
[7] = system: Pseudomonas aeruginosa; experiment: Antibacterial activity against Pseudomonas aeruginosa ATCC 27853 assessed as bacterial growth at 50 uM incubated for 24 hrs by broth microdilution assay; type: functional, organism-based; procedure, shortened: as §1
[8] = target: DNA gyrase (Staphylococcus aureus) (UniProt P0A0K8+P20831); experiment: Inhibition of Staphylococcus aureus DNA gyrase using relaxed pNO1 plasmid DNA as substrate assessed as enzyme residual activity at 10 uM incubated for 30 mins by fluorescence assay relative to control; type: protein-complex assay
Sequence of DNA gyrase (Staphylococcus aureus) (P0A0K8 2-644 limits assumed): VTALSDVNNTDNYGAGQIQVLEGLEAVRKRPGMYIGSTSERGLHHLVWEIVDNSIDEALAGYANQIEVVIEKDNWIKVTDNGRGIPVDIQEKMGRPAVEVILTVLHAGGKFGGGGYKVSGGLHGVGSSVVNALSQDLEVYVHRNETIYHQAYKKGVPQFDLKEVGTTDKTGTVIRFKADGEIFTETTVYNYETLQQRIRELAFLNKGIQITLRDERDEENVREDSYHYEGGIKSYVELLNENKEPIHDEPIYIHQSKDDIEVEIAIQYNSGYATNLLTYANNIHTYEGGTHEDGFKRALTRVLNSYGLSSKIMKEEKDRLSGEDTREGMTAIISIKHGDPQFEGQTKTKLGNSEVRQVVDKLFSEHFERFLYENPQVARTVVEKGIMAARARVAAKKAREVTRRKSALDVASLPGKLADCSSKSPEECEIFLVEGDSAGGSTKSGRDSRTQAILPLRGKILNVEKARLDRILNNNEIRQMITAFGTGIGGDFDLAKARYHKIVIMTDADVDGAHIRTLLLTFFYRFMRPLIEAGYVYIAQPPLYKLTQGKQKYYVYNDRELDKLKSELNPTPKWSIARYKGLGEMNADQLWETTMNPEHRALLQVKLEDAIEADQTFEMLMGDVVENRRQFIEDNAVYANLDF
Sequence of DNA gyrase (Staphylococcus aureus) (P20831 whole entry partner): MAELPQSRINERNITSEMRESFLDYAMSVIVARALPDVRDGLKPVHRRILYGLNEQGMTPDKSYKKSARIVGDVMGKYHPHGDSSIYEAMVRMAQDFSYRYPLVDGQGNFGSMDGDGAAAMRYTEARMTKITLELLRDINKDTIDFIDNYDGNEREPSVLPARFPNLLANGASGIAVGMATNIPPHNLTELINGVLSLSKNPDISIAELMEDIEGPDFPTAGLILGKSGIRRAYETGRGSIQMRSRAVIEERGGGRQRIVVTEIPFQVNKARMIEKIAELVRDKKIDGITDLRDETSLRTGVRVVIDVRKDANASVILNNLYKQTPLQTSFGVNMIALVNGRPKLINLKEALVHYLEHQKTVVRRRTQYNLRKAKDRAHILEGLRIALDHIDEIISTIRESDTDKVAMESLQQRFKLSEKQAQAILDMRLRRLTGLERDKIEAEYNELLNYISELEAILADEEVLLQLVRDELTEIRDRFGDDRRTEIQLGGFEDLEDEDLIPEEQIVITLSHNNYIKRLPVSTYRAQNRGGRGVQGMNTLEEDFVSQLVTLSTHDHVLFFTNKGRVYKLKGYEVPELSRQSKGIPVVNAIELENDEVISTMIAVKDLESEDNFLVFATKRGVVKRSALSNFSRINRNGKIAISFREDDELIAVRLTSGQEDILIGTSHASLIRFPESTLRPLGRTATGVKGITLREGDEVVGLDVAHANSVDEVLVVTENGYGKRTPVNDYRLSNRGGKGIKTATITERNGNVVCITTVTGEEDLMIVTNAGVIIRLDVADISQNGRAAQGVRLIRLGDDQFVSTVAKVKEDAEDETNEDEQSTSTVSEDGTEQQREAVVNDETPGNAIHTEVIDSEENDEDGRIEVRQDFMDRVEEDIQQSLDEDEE

[9] = target: DNA gyrase (Staphylococcus aureus, UniProt P0A0K8+P20831); experiment: Inhibition of Staphylococcus aureus DNA gyrase using relaxed pNO1 plasmid DNA as substrate incubated for 30 mins by fluorescence assay; type: protein-complex assay
Sequence of DNA gyrase (Staphylococcus aureus, UniProt P0A0K8+P20831) (P0A0K8 whole entry): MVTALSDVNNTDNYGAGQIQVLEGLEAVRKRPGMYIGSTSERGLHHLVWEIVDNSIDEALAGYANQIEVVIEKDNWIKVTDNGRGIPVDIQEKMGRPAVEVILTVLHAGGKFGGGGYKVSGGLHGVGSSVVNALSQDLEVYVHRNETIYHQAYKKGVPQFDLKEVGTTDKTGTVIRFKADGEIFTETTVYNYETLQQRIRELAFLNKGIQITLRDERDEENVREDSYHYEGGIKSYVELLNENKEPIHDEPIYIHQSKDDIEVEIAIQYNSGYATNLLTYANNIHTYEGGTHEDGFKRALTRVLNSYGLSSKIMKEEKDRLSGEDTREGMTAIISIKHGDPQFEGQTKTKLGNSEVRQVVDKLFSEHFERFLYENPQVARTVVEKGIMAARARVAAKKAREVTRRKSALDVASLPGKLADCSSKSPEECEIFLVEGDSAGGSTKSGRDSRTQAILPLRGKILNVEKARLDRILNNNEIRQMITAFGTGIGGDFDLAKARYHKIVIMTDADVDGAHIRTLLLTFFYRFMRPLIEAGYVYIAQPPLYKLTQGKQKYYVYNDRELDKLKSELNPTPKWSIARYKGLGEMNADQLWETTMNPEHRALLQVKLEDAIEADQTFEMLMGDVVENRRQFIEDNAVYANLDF
Sequence of DNA gyrase (Staphylococcus aureus, UniProt P0A0K8+P20831) (P20831 whole entry): as the sequence (P20831 whole entry partner) above

[10] = target: DNA gyrase (Escherichia coli) (UniProt P0AES6+P0AES4); experiment: Inhibition of Escherichia coli DNA gyrase using relaxed pNO1 plasmid DNA as substrate assessed as enzyme residual activity at 10 uM incubated for 30 mins by fluorescence assay relative to control; type: protein-complex assay
[11] = target: Topoisomerase IV (Staphylococcus aureus, UniProt P0C1S7+P0C1U9); experiment: Inhibition of Staphylococcus aureus DNA topoisomerase 4 using supercoiled pNO1 plasmid DNA as substrate incubated for 30 mins by fluorescence assay; type: protein-complex assay
Sequence of Topoisomerase IV (P0C1U9 whole entry): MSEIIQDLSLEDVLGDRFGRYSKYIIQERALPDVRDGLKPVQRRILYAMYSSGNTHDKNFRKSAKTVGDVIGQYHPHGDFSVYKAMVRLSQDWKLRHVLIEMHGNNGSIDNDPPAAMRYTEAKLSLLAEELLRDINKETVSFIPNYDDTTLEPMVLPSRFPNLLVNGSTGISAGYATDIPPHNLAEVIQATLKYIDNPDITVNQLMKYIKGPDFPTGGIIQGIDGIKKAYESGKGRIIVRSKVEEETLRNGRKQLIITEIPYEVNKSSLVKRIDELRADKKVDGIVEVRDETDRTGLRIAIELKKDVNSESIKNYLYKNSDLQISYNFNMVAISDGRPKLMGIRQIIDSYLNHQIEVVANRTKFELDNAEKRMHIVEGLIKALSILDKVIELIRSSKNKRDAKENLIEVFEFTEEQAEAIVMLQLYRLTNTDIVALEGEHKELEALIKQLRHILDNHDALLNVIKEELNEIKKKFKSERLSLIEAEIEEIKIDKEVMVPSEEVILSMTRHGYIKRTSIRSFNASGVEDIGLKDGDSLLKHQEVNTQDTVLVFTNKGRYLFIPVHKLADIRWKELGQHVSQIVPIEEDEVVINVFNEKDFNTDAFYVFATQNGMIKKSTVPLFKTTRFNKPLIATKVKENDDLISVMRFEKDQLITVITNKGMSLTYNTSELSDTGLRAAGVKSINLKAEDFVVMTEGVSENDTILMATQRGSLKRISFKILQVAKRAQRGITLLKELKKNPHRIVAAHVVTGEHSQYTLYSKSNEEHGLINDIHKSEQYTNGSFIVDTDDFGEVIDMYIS
Sequence of Topoisomerase IV (P0C1S7 whole entry): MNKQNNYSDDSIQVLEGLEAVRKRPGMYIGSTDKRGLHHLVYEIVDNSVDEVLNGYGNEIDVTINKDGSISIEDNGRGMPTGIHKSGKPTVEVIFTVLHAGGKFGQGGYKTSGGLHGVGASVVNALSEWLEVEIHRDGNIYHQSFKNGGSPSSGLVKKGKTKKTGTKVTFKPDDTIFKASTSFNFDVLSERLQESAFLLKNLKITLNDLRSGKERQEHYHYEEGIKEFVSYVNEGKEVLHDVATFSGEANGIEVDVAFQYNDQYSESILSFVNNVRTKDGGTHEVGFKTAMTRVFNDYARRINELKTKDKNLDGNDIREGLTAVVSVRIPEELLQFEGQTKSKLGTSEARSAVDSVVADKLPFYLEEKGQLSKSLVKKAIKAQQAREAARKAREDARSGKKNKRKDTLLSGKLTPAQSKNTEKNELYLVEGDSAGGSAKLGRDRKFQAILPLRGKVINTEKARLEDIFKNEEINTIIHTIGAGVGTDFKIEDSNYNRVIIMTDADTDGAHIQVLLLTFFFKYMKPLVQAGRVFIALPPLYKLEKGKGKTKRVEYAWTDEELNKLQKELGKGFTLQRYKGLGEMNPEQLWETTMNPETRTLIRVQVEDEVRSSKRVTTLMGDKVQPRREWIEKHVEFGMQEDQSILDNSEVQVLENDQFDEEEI

[12] = Inhibition of Escherichia coli DNA topoisomerase 4 using supercoiled pNO1 plasmid DNA as substrate incubated for 30 mins by fluorescence assay

Q: What does the source list for `Cc1nc(-c2cc(NC(=O)CC(=O)NN)ccc2NC(=O)c2cc(Br)c(Br)[nH]2)no1`?
A: Activity [1]: 88%; inhibition [2]: inactive; Activity [3]: 98%; IC50 [4]: 140 nM; inhibition [5]: inactive; inhibition at 50 µM ([6]; ATCC 25922, 24 h): 16%; inhibition [7]: inactive; Activity [8]: 80%

Q: For `Cc1nc(-c2cc(NC(=O)Cc3n[nH]c(=O)o3)ccc2NC(=O)c2cc(Br)c(Br)[nH]2)no1`, which Activity [1] is on record?
A: The Activity was 91%.

Q: And the inhibition [2]?
A: The inhibition was “inactive”.

Q: What about the Activity [3] of the same compound?
A: The Activity was 60%.

Q: What about the IC50 [4] of the same compound?
A: The IC50 was 45 nM.

Q: And the inhibition [5]?
A: Its inhibition is “inactive”.

Q: What about the inhibition [6] of the same compound?
A: Its inhibition is “inactive”.

Q: And the inhibition [7]?
A: The inhibition was “inactive”.

Q: What about the IC50 [9] of the same compound?
A: Its IC50 is 11000 nM.

Q: With `COC(=O)COc1ccc(NC(=O)c2cc(Br)c(Br)[nH]2)c(OCc2ccccc2)c1` as the compound, how does the Activity [10] read?
A: Its Activity is 100%.

Q: Which results are given for `Cc1nc(-c2cc(NC(=O)CC(=O)O)ccc2NC(=O)c2cc(Br)c(Br)[nH]2)no1`?
A: inhibition [2]: inactive; IC50 [4]: 20 nM; inhibition [5]: inactive; IC50 [11]: 14000 nM; IC50 [12]: 11000 nM; inhibition [6]: inactive; inhibition [7]: inactive; IC50 [9]: 1400 nM

Q: With `NNC(=O)COc1ccc(NC(=O)c2cc(Br)c(Br)[nH]2)cc1` as the compound, how does the Activity [10] read?
A: The Activity was 100%.

Q: Which inhibition [2] does the source give for `O=C(Nc1ccc(OCc2n[nH]c(=O)o2)cc1OCc1ccccc1)c1cc(Br)c(Br)[nH]1` here?
A: The inhibition was “inactive”.

Q: And the inhibition [5]?
A: Its inhibition is “inactive”.

Q: And the inhibition [6]?
A: The inhibition was “inactive”.

Q: What about the Activity [10] of the same compound?
A: The Activity was 85%.

Q: And the inhibition [7]?
A: Its inhibition is “inactive”.

Q: What does the source list for `O=C(Nc1ccc(OCc2n[nH]c(=O)o2)cc1)c1cc(Br)c(Br)[nH]1`?
A: inhibition [2]: inactive; IC50 [4]: 8600 nM; inhibition [5]: inactive; inhibition [6]: inactive; inhibition [7]: inactive

Q: Which Activity [10] does the source give for `NNC(=O)COc1ccc(NC(=O)c2cc(Br)c(Br)[nH]2)c(OCc2ccccc2)c1` here?
A: The Activity was 100%.

Q: Which Activity [1] does the source give for `O=C(O)COc1ccc(NC(=O)c2cc(Br)c(Br)[nH]2)c(OCc2ccccc2)c1` here?
A: Its Activity is 84%.

Q: And the inhibition [2]?
A: The inhibition was “inactive”.

Q: And the Activity [3]?
A: The Activity was 92%.

Q: What about the IC50 [4] of the same compound?
A: Its IC50 is 860 nM.

Q: What about the inhibition at 50 µM ([5]; ATCC 29212, 24 h) of the same compound?
A: The inhibition at 50 µM was 25%.

Q: And the inhibition [6]?
A: Its inhibition is “inactive”.

Q: And the inhibition [7]?
A: Its inhibition is “inactive”.

Q: And the Activity [8]?
A: The Activity was 87%.

Q: What does the source list for `COC(=O)CC(=O)Nc1ccc(NC(=O)c2cc(Br)c(Br)[nH]2)c(-c2noc(C)n2)c1`?
A: Activity [1]: 72%; inhibition [2]: inactive; Activity [3]: 100%; IC50 [4]: 86 nM; inhibition [5]: inactive; inhibition [6]: inactive; inhibition [7]: inactive; IC50 [9]: 63000 nM
